For 15 molecules, metabolised, IC50 and Selectivity results are on record in ChEMBL document CHEMBL1138783, “Subtype selective substrates for histone deacetylases” (J Med Chem, 2004).

Molecules are shown by their SMILES. Square brackets hold non-standard residues; d marks the D form. Peptide text beside a SMILES is read from it. * marks the point of attachment. Asu = N[C@@H](CCCCCC(=O)O)C(=O)O; Aib = CC(C)(N)C(=O)O; NHOH = ON*

In data set [1] the test system is histone deacetylase (HDAC). Put plainly: Percent conversion by rat liver histone deacetylase (HDAC) was determined after 6 h. It is filed as ADME. The following applies: read-out: Conversion. An outline of the steps: (§1)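 Deacetylase from rat liver, purified by ammonium sulfate precipitation and Q-sepharose NaCl-gradient chromatography (class I and II subtypes), in phosphate buffer pH 7.9 (EDTA, NaCl, glycerol, 2-mercaptoethanol). Enzyme preincubated 15 min at 4 °C, then run at 37 °C with candidate substrate and 7-hydroxycoumarin internal standard. Stopped with HCl/sodium acetate, ethyl acetate extraction, reversed-phase HPLC with fluorescence detection. Conversion taken against no-enzyme control. Duplicates.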

Data set [2] concerns histone deacetylase (HDAC). The experiment in a line: Percent conversion by rat liver histone deacetylase (HDAC) was determined after 24 h. It is filed as ADME. The following applies: read-out: Conversion. An outline of the steps:
as §1

The subject of data set [3] is histone deacetylase (HDAC). Put plainly: Percent conversion by rat liver histone deacetylase (HDAC) was determined after 3 h. Format: ADME. The following applies: read-out: Conversion. The essentials:
as §1

The subject of data set [4] is histone deacetylase (HDAC). Put plainly: Percent conversion by rat liver histone deacetylase (HDAC) was determined after 1 h. Format: ADME. The following applies: read-out: Conversion. The essentials:
as §1

Data set [5] deals with histone deacetylase (HDAC). Put plainly: Percent conversion by rat liver histone deacetylase (HDAC) was determined after 2 h. It is filed as ADME. The following applies: read-out: Conversion. The essentials: as §1
For data set [6], the target named is Histone deacetylase. The experiment in a line: Inhibitory concentration against rat liver histone deacetylase (HDAC) with substrate 5a.
Data set [7] deals with Histone deacetylase. Put plainly: Inhibitory concentration against rat liver histone deacetylase (HDAC) with substrate 3a.
Data set [8] has as its target Histone deacetylase. The experiment in a line: Inhibitory activity against rat liver Histone deacetylase with substrate 3a.
The target in data set [9] is Histone deacetylase. The experiment in a line: Inhibitory activity against rat liver Histone deacetylase with substrate 3b.
Data set [10] addresses Histone deacetylase. The experiment in a line: Inhibitory activity against rat liver Histone deacetylase with substrate 5b.
The subject of data set [11] is HDAC6/HDAC1 (Homo sapiens). The experiment in a line: Selectivity ratio for Histone deacetylase 6 versus Histone deacetylase 1.

As to `CCC(=O)NCCCC[C@H](NC(=O)OCc1ccccc1)C(=O)Nc1ccc2c(C)cc(=O)oc2c1`, the metabolised at 6 h in [1] worked out at 74%. Further, in [2], the metabolised at 24 h is 87%. For the same molecule, in data set [3], the metabolised at 3 h stood at 47%. Besides, the metabolised at 1 h in [4] was determined as 20%. Also, in data set [5], the metabolised at 2 h is 33%.

`CC(=O)NCCCC[C@H](NC(=O)OCc1ccccc1)C(=O)Nc1ccc2c(C)cc(=O)oc2c1`: the metabolised at 6 h in data set [1] came out at 96%. In addition, in data set [2], the metabolised at 24 h is 100%. Moreover, the metabolised at 3 h in data set [3] came out at 93%. In addition, the metabolised at 1 h in data set [4] came to 67%. Besides, the metabolised at 2 h in data set [5] came to 87%.

As to `Cc1cc(=O)oc2cc(NC(=O)[C@H](CCCCNC(=O)C(F)(F)F)NC(=O)OCc3ccccc3)ccc12`, the metabolised at 6 h in data set [1] was 54%. Further, in [2], the metabolised at 24 h was 64%. Besides, the metabolised at 3 h in data set [3] turned out to be 57%. In addition, in data set [4], the metabolised at 1 h is 16%. Further, the metabolised at 2 h in data set [5] amounted to 41%.

For the molecule `CN(C)c1ccc(C(=O)NCCCCCC(=O)NO)cc1`, the IC50 is on record as 640 nM on Histone deacetylase [6] and 216 nM against Histone deacetylase [7].

Consider `CC(=O)NCCCC[C@@H](NC(=O)OCc1ccccc1)C(=O)Nc1ccc2c(C)cc(=O)oc2c1`, for which the metabolised at 6 h in [1] was 3%. For the same molecule, the metabolised at 24 h in data set [2] turned out to be 14%. Further, in data set [3], the metabolised at 3 h was found to be 0%. Further, the metabolised at 1 h in data set [4] turned out to be 0%. Besides, in data set [5], the metabolised at 2 h was 9%.

As to `CC(=O)NCCCC[C@H](NC(=O)OCC1c2ccccc2-c2ccccc21)C(=O)Nc1ccc2c(C)cc(=O)oc2c1`, the metabolised at 6 h in data set [1] was determined as 86%. Besides, the metabolised at 24 h in [2] stood at 90%. Further, the metabolised at 3 h in data set [3] turned out to be 78%. Also, the metabolised at 1 h in data set [4] is 47%. Further, the metabolised at 2 h in [5] came out at 74%.

Consider `Cc1cc(=O)oc2cc(NC(=O)[C@H](CCCCNC(=O)Cc3ccccc3)NC(=O)OCc3ccccc3)ccc12`, for which the metabolised at 6 h in [1] came out at 0%. Moreover, the metabolised at 24 h in data set [2] came to 0%. Besides, the metabolised at 3 h in data set [3] came out at 0%. The metabolised at 1 h in data set [4] worked out at 0%. Also, the metabolised at 2 h in data set [5] is 0%.

On to `CC(=O)NCCCC[C@H](NC(=O)OC(C)(C)C)C(=O)Nc1ccc2c(C(F)(F)F)cc(=O)oc2c1`, for which the metabolised at 6 h in data set [1] turned out to be 68%. Moreover, in [2], the metabolised at 24 h turned out to be 96%. Also, the metabolised at 3 h in data set [3] was 47%. Further, the metabolised at 1 h in data set [4] worked out at 30%. The metabolised at 2 h in [5] is 43%.

For the molecule `CN(C)c1ccc(C(=O)NCCCCCCC(=O)NO)cc1`, the IC50 was found to be 78.2 nM on Histone deacetylase [8], 148 nM on Histone deacetylase [9] and 3512 nM against Histone deacetylase [10].

For the molecule `CCCC(=O)NCCCC[C@H](NC(=O)OCc1ccccc1)C(=O)Nc1ccc2c(C)cc(=O)oc2c1`, in [1], the metabolised at 6 h was determined as 21%. Further, in data set [2], the metabolised at 24 h amounted to 48%. In data set [3], the metabolised at 3 h came out at 12%. The metabolised at 1 h in data set [4] came out at 0%. The metabolised at 2 h in data set [5] came out at 1%.

As to `O=C(CCCCC[C@@H]1NC(=O)[C@H]2CCCN2C(=O)[C@H](Cc2ccccc2)NC(=O)[C@H](Cc2ccccc2)NC1=O)NO`, the IC50 is listed as 349 nM at Histone deacetylase [8], 411 nM against Histone deacetylase [9] and 65.6 nM against Histone deacetylase [10].

As for `CC(=O)NCCCC[C@H](NC(=O)OC(C)(C)C)C(=O)Nc1ccc2c(C)cc(=O)oc2c1`, the metabolised at 6 h in [1] came to 91%. In data set [2], the metabolised at 24 h is 100%. In addition, the metabolised at 3 h in [3] amounted to 70%. Also, the metabolised at 1 h in data set [4] is 38%. The metabolised at 2 h in data set [5] stood at 60%.

With `CC[C@@H](C)[C@@H]1NC(=O)[C@@H](Cc2ccc(OC)cc2)NC(=O)[C@H](CCCCCC(=O)NO)NC(=O)[C@H]2CCCN2C1=O`, the IC50 is recorded as 55.7 nM against Histone deacetylase [8], 80.4 nM on Histone deacetylase [9] and 6.29 nM at Histone deacetylase [10]. Further, in [11], the Selectivity was determined as 34.

Regarding `CN(C)c1ccc(C(=O)NCCCCCCCC(=O)NO)cc1`, the IC50 stood at 256 nM at Histone deacetylase [8], 488 nM on Histone deacetylase [9] and 241 nM against Histone deacetylase [10].

Regarding `CC1(C)NC(=O)[C@H](CCCCCC(=O)NO)NC(=O)[C@H]2CCCN2C(=O)[C@H](Cc2ccccc2)NC1=O` (cyclo([Aib]F[dP][Asu](NHOH))), the half-inhibitory concentration (IC50) at Histone deacetylase [8] was determined as 137 nM; against Histone deacetylase [9], 226 nM; against Histone deacetylase [10] it was 21.2 nM.
